A short description of the assay: apoptosis induction in non-primed human MEWO line – cell-based, luminescence, dry powder, set 2, counter-screen for A1 inhibitor project, dose response (AID 504354). To be noted: MEWO cells (unprimed), caspase-Glo luminescence, 3 h; at 16 µM; active compounds read high. Put shortly: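 System: unprimed MEWO cell line expressing A1; Amount: 2500 cells/well; Medium: RPMI-1640 plus 10% FBS; Doses: pin-transferred compound; Schedule: 3 h compound treatment at 37 °C, 1 h reagent at RT; Detection: CaspaseGlo luminescence, reagent mixed 1:1 with 50 mM HEPES; Read-out basis: caspase activity from luminescent signal.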
(In general: A counterscreen serves to expose hits that act by an unwanted route or on another target.)

Unmarked numbers belong to inactive results.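 The calls were made as follows: active = curve reaches 10% of the strong reference activator's caspase signal at or below the top valid tested dose; inactive = signal moves in the opposite direction, or the rest.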

Data on 1 compound can be found in PubChem BioAssay AID504354 (Broad Institute, 2011).

Take `C/C1=C/C(=O)O[C@@H]2C[C@@H](CC[C@H](C)/C=C\CC1)O[C@@](O)(C1CSC(=O)N1)C2` (stereo partly specified): the caspase activation was 2.23%.
